The structures appear in SMILES notation. Entries after “also recorded” stand apart in the source; their conditions may differ.

In data set [1] the test system is HIV-1 FSS RNA. Briefly: SPR binding to immobilised HIV-1 FSS RNA. The settings on record: for ka / kd: SPR, 1:1 Langmuir fit, average of four curves.
The subject of another data set is pseudotyped HIV. The settings on record: earlier work; cited from earlier work.
For the next data set, the system named is p160 Gag-Pol. The settings on record: earlier work; cited from earlier work.
Another data set concerns HEK293FT cells. Briefly: WST-1 cytotoxicity assay. The class given is cell-based. The following applies: 24 hours.
For another data set, the system named is HIV IIIB. The following applies: earlier work; cited from earlier work.
The next data set relates to HIV-1 AD.MDR01. The following applies: patient-derived strain; cited from earlier work.
Data set [2] deals with HIV-1 FSS RNA. Briefly: Competitive SPR assay with excess yeast tRNA in solution. Type of data set: binding. The procedure, abridged: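 Streptavidin was coupled by EDC/NHS onto a CM5 chip, then ethanolamine-blocked; about 2000 RU of biotinylated HIV-1 FSS RNA (refolded 3 min at 75 °C in HBS, pH 7.4) was captured on one flow cell. Analyte was injected with or without excess bulk yeast tRNA at 80 μL/min for 1 min in HBS. At least two injections per condition.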

Data set [3] relates to HIV-1 FSS RNA. Briefly: Competition dialysis, HIV-1 FSS hairpin. The settings on record: 2.0 μM compound, 2.5 μM RNA, 36 hours, 8 competing human hairpins. Type of data set: binding. In a few lines:
(§1)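 RNA hairpins refolded at 2.5 μM in PBS with 1 mM EDTA (3 min 25 °C, 3 min 90 °C, 5 min 27 °C). Duplicate dialysis tubes (MWCO 3500) of RNA, plus an RNA-free control, dialysed 36 h against 2.0 μM test compound in PBS. Bound compound released with 1% Triton X-100 (final). Total compound per tube quantified by HPLC against a calibration curve.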

The subject of the next data set is IRF5 RNA. Briefly: Competition dialysis, IRF5 mRNA hairpin. Type of data set: binding, human. The settings on record: 2.0 μM compound, 2.5 μM RNA, 36 hours. The procedure, abridged:
as §1

For data set [4], the system named is hairpin derived from BDNF. Briefly: Competition dialysis, BDNF mRNA hairpin. The class given is binding, human. The settings on record: 2.0 μM compound, 2.5 μM RNA, 36 hours. In a few lines:
as §1

In the data set with HIV-1 FSS RNA [1], `CN(C(=O)c1cnc2ccccc2c1)[C@@H](CCn1cc(C[C@@H](C(=O)N2C[C@H](O)C[C@H]2C(=O)N(C)[C@@H](Cc2ccccc2)C(=O)NCCCN)N(C)C(=O)c2cnc3ccccc3c2)nn1)C(=O)N1C[C@H](O)C[C@H]1C(=O)N(C)[C@@H](Cc1ccccc1)C(=O)NCCCN` [Compound 7] displayed a ka of 67400 M⁻¹ s⁻¹ and a kd of 0.00542 s⁻¹.

For the compound `CCc1nc2ccccc2cc1C(=O)N(C)[C@@H](CCn1cc(C[C@@H](C(=O)N2C[C@H](O)C[C@H]2C(=O)N(C)[C@@H](Cc2ccccc2)C(=O)NCCCN)N(C)C(=O)c2cc3ccccc3nc2CC)nn1)C(=O)N1C[C@H](O)C[C@H]1C(=O)N(C)[C@@H](Cc1ccccc1)C(=O)NCCCN` [Compound 5], in the data set with HIV-1 FSS RNA [1], the ka worked out at 14900 M⁻¹ s⁻¹ and the kd was 0.0068 s⁻¹.

In the data set on HIV-1 FSS RNA [1], `CCc1nc2ccccc2cc1C(=O)N(C)[C@@H](CCn1cc(C[C@@H](C(=O)N2CCC[C@H]2C(=O)N(C)[C@@H](Cc2ccccc2)C(N)=O)N(C)C(=O)c2cc3ccccc3nc2CC)nn1)C(=O)N1CCC[C@H]1C(=O)N(C)[C@@H](Cc1ccccc1)C(N)=O` [Compound 8] returned a ka of 1690 M⁻¹ s⁻¹ and a kd of 0.0207 s⁻¹.

`CCc1nc2cc3ccccc3cc2cc1C(=O)N[C@@H](C/C=C\C[C@H](NC(=O)c1cc2cc3ccccc3cc2nc1CC)C(=O)N1CCC[C@H]1C(=O)N[C@@H](Cc1ccccc1)C(=O)NCCCN)C(=O)N1CCC[C@H]1C(=O)N[C@@H](Cc1ccccc1)C(=O)NCCCN` [Compound 2]: in the data set with pseudotyped HIV, the “effect on pseudotyped HIV” value was “inhibited both production and infectivity”. Besides, the “p160 Gag-Pol level in virus (Western blot)” value with p160 Gag-Pol was “concentration-dependent increases in p160 Gag-Pol”.

For the compound `CN(C(=O)c1cnc2ccccc2c1)[C@@H](CCn1cc(C[C@@H](C(=O)N2C[C@H](O)C[C@H]2C(=O)N(C)[C@@H](Cc2ccccc2)C(N)=O)N(C)C(=O)c2cnc3ccccc3c2)nn1)C(=O)N1C[C@H](O)C[C@H]1C(=O)N(C)[C@@H](Cc1ccccc1)C(N)=O` [Compound 10], the “fold difference in KD between 10 and 6” value in the data set with HIV-1 FSS RNA [1] (KD ratio 10 versus 6) is 23 fold. In the data set with HIV-1 FSS RNA [1], this compound had a ka of 4090 M⁻¹ s⁻¹ and a kd of 0.00541 s⁻¹.

`CCc1nc2ccccc2cc1C(=O)N(C)[C@@H](CCn1cc(C[C@@H](C(=O)N2CCC[C@H]2C(=O)N(C)[C@@H](Cc2ccccc2)C(=O)NCCCN)N(C)C(=O)c2cc3ccccc3nc2CC)nn1)C(=O)N1CCC[C@H]1C(=O)N(C)[C@@H](Cc1ccccc1)C(=O)NCCCN` [Compound 4]: in the data set on HIV-1 FSS RNA [1], the ka was determined as 64900 M⁻¹ s⁻¹ and the kd is 0.0237 s⁻¹. In addition, the “effect on cellular metabolism (WST-1)” value in the data set with HEK293FT cells is given as “significant effects below a concentration of 40 micromolar”.

Consider `CCc1nc2cc3ccccc3cc2cc1C(=O)N(C)[C@@H](CCn1cc(C[C@@H](C(=O)N2CCC[C@H]2C(=O)N(C)[C@@H](Cc2ccccc2)C(=O)NCCCN)N(C)C(=O)c2cc3cc4ccccc4cc3nc2CC)nn1)C(=O)N1CCC[C@H]1C(=O)N(C)[C@@H](Cc1ccccc1)C(=O)NCCCN` [Compound 3], for which, in the data set on HIV-1 FSS RNA [1], the ka amounted to 190000 M⁻¹ s⁻¹ and the kd came to 0.003 s⁻¹. Besides, the “inhibition of laboratory strain HIV-1 IIIB” value with HIV IIIB is given as “inhibited”. Besides, the “inhibition of multidrug resistant strain” value in the data set on HIV-1 AD.MDR01 is “inhibited”. Also, the “effect on pseudotyped HIV” value in the data set with pseudotyped HIV is “inhibited both production and infectivity”. Also, in the data set on p160 Gag-Pol, the “p160 Gag-Pol level in virus (Western blot)” value is recorded as “concentration-dependent increases in p160 Gag-Pol”.

`NC[C@@H]1O[C@H](O[C@H]2[C@@H](O)[C@H](O[C@@H]3[C@@H](O)[C@H](N)C[C@H](N)[C@H]3O[C@H]3O[C@H](CN)[C@@H](O)[C@H](O)[C@H]3N)O[C@@H]2CO)[C@H](N)[C@@H](O)[C@@H]1O` [Neomycin, neomycin, reference compound]: in the data set on HIV-1 FSS RNA [2] (30 μM tRNA, 3-fold excess relative to neomycin), the “SPR signal for HIV-1 FSS binding with tRNA” value is reported as “completely ablated”.

As to `CN(C(=O)c1cnc2ccccc2c1)[C@@H](CCn1cc(C[C@@H](C(=O)N2CCC[C@H]2C(=O)N(C)[C@@H](Cc2ccccc2)C(=O)NCCCN)N(C)C(=O)c2cnc3ccccc3c2)nn1)C(=O)N1CCC[C@H]1C(=O)N(C)[C@@H](Cc1ccccc1)C(=O)NCCCN` [Compound 6], the “fold lower affinity for the FSS than compound 3” value in the data set on HIV-1 FSS RNA [1] (KD ratio versus 3) was found to be 4 fold. The compound further registered a ka in the data set on HIV-1 FSS RNA [1] of 56600 M⁻¹ s⁻¹. Moreover, the kd at HIV-1 FSS RNA [1] came out at 0.00226 s⁻¹. Moreover, the “change of binding constant with versus without excess tRNA” value in the data set on HIV-1 FSS RNA [2] (SPR traces with and without excess tRNA) is “within statistical error; also recorded: little impact on binding”. In addition, the “binding among hairpins in competition dialysis” value in the data set on HIV-1 FSS RNA [3] is on record as “preferentially binds to HIV-1 FSS”. The “binding in competition dialysis” value (in the data set with IRF5 RNA; in data set [4]) was “appreciably bound” each time.
